# Data taken from ChEMBL document CHEMBL2311431, “Synthesis and biological evaluation of some 5-arylidene-2-(1,3-thiazol-2-ylimino)-1,3-thiazolidin-4-ones as dual anti-inflammatory/antimicrobial agents” (Bioorg Med Chem, 2013).
# Activity calls are given as the source filed them. No cut-off for these calls is given here.
# Assays:
# [1] = tested on: Aspergillus fumigatus; experiment: Antifungal activity against Aspergillus fumigatus after 72 hrs by serial dilution technique; format: functional
# Summary of the method: (§1)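 Serial dilution in malt broth; compounds from 1 mg/ml stocks in 5% DMSO; 72 h at 28 °C. MIC is the lowest concentration with no visible growth under a binocular microscope. Run in duplicate, repeated three times.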
# [2] = tested on: Listeria monocytogenes; experiment: Bactericidal activity against Listeria monocytogenes NCTC 7973 after 72 hrs by serial subcultivation method; format: functional; conditions: NCTC 7973, 72 h
# [3] = tested on: Micrococcus flavus; experiment: Antibacterial activity against Micrococcus flavus ATCC 10240 after 24 hr by microdilution test; format: functional; conditions: ATCC 10240, 24 h
# Summary of the method: (§2)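 Broth microdilution in LB medium, about 1.0×10^4 cfu per well; compounds from 1 mg/ml stocks in 5% DMSO. Incubated 24 h. MIC is the lowest concentration with no visible growth under a binocular microscope. Run in duplicate, repeated three times.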
# [4] = tested on: Talaromyces funiculosus; experiment: Antifungal activity against Penicillium funiculosum ATCC 36839 after 72 hrs by serial dilution technique; format: functional; conditions: ATCC 36839, 72 h; summary of the method: as §1
# [5] = tested on: Escherichia coli; experiment: Bactericidal activity against Escherichia coli ATCC 35210 after 72 hrs by serial subcultivation method; format: functional; conditions: ATCC 35210, 72 h
# [6] = tested on: Trichoderma viride; experiment: Fungicidal activity against Trichoderma viride IAM 5061 after 72 hrs by serial subcultivation method; format: functional; conditions: IAM 5061, 72 h
# [7] = tested on: Pseudomonas aeruginosa; experiment: Bactericidal activity against Pseudomonas aeruginosa ATCC 27853 after 72 hrs by serial subcultivation method; format: functional; conditions: ATCC 27853, 72 h
# [8] = tested on: Pseudomonas aeruginosa; experiment: Antibacterial activity against Pseudomonas aeruginosa ATCC 27853 after 24 hr by microdilution test; format: functional; conditions: ATCC 27853, 24 h; summary of the method: as §2
# [9] = tested on: Staphylococcus aureus; experiment: Bactericidal activity against Staphylococcus aureus ATCC 6538 after 72 hrs by serial subcultivation method; format: functional; conditions: ATCC 6538, 72 h
# [10] = tested on: Aspergillus niger; experiment: Fungicidal activity against Aspergillus niger ATCC 6275 after 72 hrs by serial subcultivation method; format: functional; conditions: ATCC 6275, 72 h
# [11] = tested on: Mus musculus; experiment: Acute toxicity in AKR mouse up to 0.5 mmol/kg, ip; format: organism-based; conditions: in vivo
# [12] = tested on: Trichoderma viride; experiment: Antifungal activity against Trichoderma viride IAM 5061 after 72 hrs by serial dilution technique; format: functional; conditions: IAM 5061, 72 h; summary of the method: as §1
# [13] = tested on: Micrococcus flavus; experiment: Bactericidal activity against Micrococcus flavus ATCC 10240 after 72 hrs by serial subcultivation method; format: functional; conditions: ATCC 10240, 72 h
# [14] = tested on: Staphylococcus aureus; experiment: Antibacterial activity against Staphylococcus aureus ATCC 6538 after 24 hr by microdilution test; format: functional; conditions: ATCC 6538, 24 h; summary of the method: as §2
# [15] = tested on: Talaromyces funiculosus; experiment: Fungicidal activity against Penicillium funiculosum ATCC 36839 after 72 hrs by serial subcultivation method; format: functional; conditions: ATCC 36839, 72 h
# [16] = tested on: Aspergillus fumigatus; experiment: Fungicidal activity against Aspergillus fumigatus after 72 hrs by serial subcultivation method; format: functional
# [17] = tested on: Escherichia coli; experiment: Antibacterial activity against Escherichia coli ATCC 35210 after 24 hr by microdilution test; format: functional; conditions: ATCC 35210, 24 h; summary of the method: as §2
# [18] = tested on: Bacillus cereus; experiment: Bactericidal activity against Bacillus cereus clinical isolate after 72 hrs by serial subcultivation method; format: functional
# [19] = tested on: Penicillium ochrochloron; experiment: Antifungal activity against Penicillium ochrochloron ATCC 9112 after 72 hrs by serial dilution technique; format: functional; conditions: ATCC 9112, 72 h; summary of the method: as §1
# [20] = molecular target: T1, Prostaglandin G/H synthase 1 (Ovis aries) (UniProt P05979); experiment: Inhibition of ovine COX1 assessed as inhibition of PGF2a production by enzyme immunoassay; design: concentration or dose not given beside the values
# T1 sequence (whole entry): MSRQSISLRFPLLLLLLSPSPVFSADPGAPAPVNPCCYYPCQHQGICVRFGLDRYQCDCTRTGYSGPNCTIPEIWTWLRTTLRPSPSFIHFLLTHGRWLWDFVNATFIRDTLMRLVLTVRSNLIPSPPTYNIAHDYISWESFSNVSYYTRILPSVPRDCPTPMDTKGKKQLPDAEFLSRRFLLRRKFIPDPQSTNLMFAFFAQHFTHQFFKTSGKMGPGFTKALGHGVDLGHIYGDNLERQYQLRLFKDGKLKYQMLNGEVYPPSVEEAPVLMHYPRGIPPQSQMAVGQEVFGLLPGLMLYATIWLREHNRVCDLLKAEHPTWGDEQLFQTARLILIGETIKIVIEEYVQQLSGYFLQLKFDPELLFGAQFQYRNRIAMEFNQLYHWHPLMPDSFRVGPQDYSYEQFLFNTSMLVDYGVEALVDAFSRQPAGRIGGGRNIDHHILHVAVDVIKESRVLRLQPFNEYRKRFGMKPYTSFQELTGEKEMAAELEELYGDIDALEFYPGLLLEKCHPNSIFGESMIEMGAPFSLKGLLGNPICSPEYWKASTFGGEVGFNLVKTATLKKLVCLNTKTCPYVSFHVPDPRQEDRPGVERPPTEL
# Summary of the method: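 Ovine COX-1 from a commercial screening kit, tested with 0.1 µM arachidonic acid, which is below the saturating level. COX-derived PGH2 is reduced by SnCl2 to PGF2a, quantified by enzyme immunoassay with a broad prostaglandin antibody. At least triplicate.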
# [21] = tested on: Penicillium ochrochloron; experiment: Fungicidal activity against Penicillium ochrochloron ATCC 9112 after 72 hrs by serial subcultivation method; format: functional; conditions: ATCC 9112, 72 h
# [22] = tested on: Aspergillus niger; experiment: Antifungal activity against Aspergillus niger ATCC 6275 after 72 hrs by serial dilution technique; format: functional; conditions: ATCC 6275, 72 h; summary of the method: as §1
# [23] = tested on: Mus musculus; experiment: Antiinflammatory activity in AKR mouse assessed as inhibition of carrageenan-induced paw edema at 0.01 mmol/kg, ip measured after 3.5 hrs of carrageenan-challenge; format: functional
# Summary of the method: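 AKR mice of both sexes (pregnant females excluded), 6-10 per group, fasted during the experiment. Edema induced by intradermal 0.05 mL of 2% carrageenin into the right hind paw. Compound given at 0.01 mmol/kg ip, suspended in water with Tween-80, at the same time as carrageenin.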
# [24] = tested on: Aspergillus flavus; experiment: Fungicidal activity against Aspergillus flavus ATCC 9643 after 72 hrs by serial subcultivation method; format: functional; conditions: ATCC 9643, 72 h
# [25] = tested on: Aspergillus flavus; experiment: Antifungal activity against Aspergillus flavus ATCC 9643 after 72 hrs by serial dilution technique; format: functional; conditions: ATCC 9643, 72 h; summary of the method: as §1
# [26] = tested on: Listeria monocytogenes; experiment: Antibacterial activity against Listeria monocytogenes NCTC 7973 after 24 hr by microdilution test; format: functional; conditions: NCTC 7973, 24 h; summary of the method: as §2
# [27] = Inhibition of soybean lipoxygenase assessed as inhibition of sodium linolate conversion to 13-hydroperoxylinoleic acid after 4 mins by spectrophotometry; design: species or system Glycine max
# [28] = tested on: Bacillus cereus; experiment: Antibacterial activity against Bacillus cereus clinical isolate after 24 hr by microdilution test; format: functional; summary of the method: as §2
Compound,MIC [1] [µM],MBC [2] [µM],MIC [3] [µM],MIC [4] [µM],MBC [5] [µM],MFC [6] [µM],MBC [7] [µM],MIC [8] [µM],MBC [9] [µM],MFC [10] [µM],MIC [12] [µM],MBC [13] [µM],MIC [14] [µM],MFC [15] [µM],MFC [16] [µM],MIC [17] [µM],MBC [18] [µM],MIC [19] [µM],MIC [26] [µM],MIC [28] [µM],also measured
COc1ccc(OC)c(/C=C2\S/C(=N/c3nccs3)NC2=O)c1,233,230,232,7.3,464,348,406,290,348,290,58,290,232,58,348,406,348,58,58,232,Activity [11]: Non-toxic; inhibition ([20]; concentration not given here): 85%; MFC [21]: 116 µM; MIC [22]: 232 µM; inhibition in vivo at 10 µmol/kg [23]: 26%; MFC [24]: 348 µM; MIC [25]: 290 µM; IC50 ([27]; read-out: IC50): 52 µM
c1ccc(-c2ccc(C(c3ccccc3)n3ccnc3)cc2)cc1 (centres undefined) [BIFONAZOLE],480,,,640,,800,,,,640,640,,,800,640,,,480,,,MFC [21]: 640 µM; MIC [22]: 480 µM; MFC [24]: 640 µM; MIC [25]: 480 µM
COc1ccc2cc([C@H](C)C(=O)O)ccc2c1 [NAPROXEN],,,,,,,,,,,,,,,,,,,,,inhibition ([20]; concentration not given here): 46%; inhibition [23]: inactive; IC50 [27]: Not Active
CC1(C)S[C@@H]2[C@H](NC(=O)[C@H](N)c3ccccc3)C(=O)N2[C@H]1C(=O)O [AMPICILLIN],,744,248,,492,,1240,744,372,,,372,248,,,372,372,,372,248,
COc1ccc2c(c1)c(CC(=O)O)c(C)n2C(=O)c1ccc(Cl)cc1 [INDOMETHACIN],,,,,,,,,,,,,,,,,,,,,inhibition [20]: inactive; IC50 [27]: Not Active
CN[C@@H]1[C@H](O[C@H]2[C@H](O[C@H]3[C@H](O)[C@@H](O)[C@H](N=C(N)N)[C@@H](O)[C@@H]3N=C(N)N)O[C@@H](C)[C@]2(O)C=O)O[C@@H](CO)[C@H](O)[C@H]1O [STREPTOMYCIN],,516,86,,344,,344,172,344,,,172,172,,,172,86,,258,43,
